Source: ChEMBL document CHEMBL1275449, “Potent in vitro antifungal activities of naturally occurring acetylenic acids” (Antimicrob Agents Chemother, 2008)
The source made the active and inactive calls.

What was measured:
Candida albicans [1] = assay: Antifungal activity against Candida albicans ATCC 200955 at 198.1 uM after 48 hrs by CLSI method; type: functional, organism-based
Method in brief: (§1)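 Candida inocula came from 24–72-h SD agar colonies suspended in saline. They were diluted by OD630 standard curve into RPMI 1640 (0.2% dextrose, 0.03% glutamine, 0.165 M MOPS, pH 7.0) to 1.5 × 10³ CFU/ml. Compounds were run as 11 twofold dilutions in 20% DMSO-saline, in duplicate, at 35°C for 48 h, with OD530 read before and after. Percent growth at the top concentration, IC50, MIC, and MFC (SD agar plating) were derived.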

Candida albicans [2] = assay: Antifungal activity against Fluconazole resistant Candida albicans isolate 1 at 198.1 uM after 48 hrs by CLSI method; type: functional, organism-based
Method in brief: (§2)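 Candida in CLSI broth microdilution. Saline colony suspension set to 1.5 × 10³ CFU/ml (final) in MOPS-buffered RPMI 1640, pH 7.0. Test agent given as twofold serial dilutions in 20% DMSO-saline, duplicate wells. 35°C for 48 h. Growth read as OD530 before and after incubation. Percent inhibition scored at the highest test concentration.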

Cryptococcus neoformans [3] = assay: Antifungal activity against Cryptococcus neoformans ATCC 90113 at 198.1 uM after 72 hrs by CLSI method; type: functional, organism-based
Candida albicans [4] = assay: Antifungal activity against Candida albicans ATCC 60193 at 169.8 uM after 48 hrs by CLSI method; type: functional, organism-based; method in brief: as §1
Candida parapsilosis = assay: Antifungal activity against Candida parapsilosis ATCC 22019 at 169.8 uM after 48 hrs by CLSI method; type: functional, organism-based
Method in brief: (§3)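 Yeast suspensions made from 3-5 colonies off 24-72 h SD agar plates in saline. They were diluted by OD630 standard curve in RPMI 1640 (0.2% dextrose, 0.03% glutamine, 0.165 M MOPS, pH 7.0) to 1.5 × 10³ CFU/ml. Twofold dilutions (11 concentrations, 20% DMSO-saline) run in duplicate. OD530 read before and after 35°C, 48 h. Line values are top test concentrations; no-growth endpoints give MIC/MFC.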

Candida tropicalis [5] = assay: Antifungal activity against Candida tropicalis ATCC 750 at 169.8 uM after 48 hrs by CLSI method; type: functional, organism-based; method in brief: as §3
Mus musculus = assay: Toxicity in mouse up to 34 umol/kg/day, ip for 3 days; type: organism-based; conditions: in vivo, 72 h
Cryptococcus neoformans [6] = assay: Antifungal activity against Cryptococcus neoformans ATCC 90113 at 169.8 uM after 72 hrs by CLSI method; type: functional, organism-based
Method in brief: (§4)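 SD broth replaced RPMI because growth in RPMI was poor; other CLSI conditions were kept. Inoculum was 1.5 × 10³ CFU/ml from colonies on SD agar, checked by plating. Twofold serial dilutions (11 concentrations) in 20% DMSO-saline were tested in duplicate. OD530 was read before and after incubation at 35°C for 72 h. Percent growth gave IC50; the MIC is the lowest concentration with no detectable growth.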

Aspergillus fumigatus [7] = assay: Antifungal activity against Aspergillus fumigatus ATCC 90906 at 169.8 uM after 48 hrs by CLSI method; type: functional, organism-based
Aspergillus flavus [8] = assay: Antifungal activity against Aspergillus flavus ATCC 204304 at 169.8 uM after 48 hrs by CLSI method; type: functional, organism-based
Trichophyton rubrum [9] = assay: Antifungal activity against Trichophyton rubrum ATCC MYA-4438 at 169.8 uM after 5 days by CLSI method; type: functional, organism-based
Candida albicans [10] = assay: Antifungal activity against Candida albicans ATCC 14053 at 168.9 uM after 48 hrs by CLSI method; type: functional, organism-based
Pichia kudriavzevii = assay: Antifungal activity against Candida krusei ATCC 6258 at 168.9 uM after 48 hrs by CLSI method; type: functional, organism-based; method in brief: as §1
Candida tropicalis [11] = assay: Antifungal activity against Candida tropicalis ATCC 750 at 168.9 uM after 48 hrs by CLSI method; type: functional, organism-based; method in brief: as §3
Cryptococcus neoformans [12] = assay: Antifungal activity against Cryptococcus neoformans ATCC 66031 at 168.9 uM after 72 hrs by CLSI method; type: functional, organism-based; method in brief: as §4
Aspergillus fumigatus [13] = assay: Antifungal activity against Aspergillus fumigatus ATCC 204305 at 168.9 uM after 48 hrs by CLSI method; type: functional, organism-based
Aspergillus fumigatus [14] = assay: Antifungal activity against Aspergillus fumigatus ATCC 90906 at 168.9 uM after 48 hrs by CLSI method; type: functional, organism-based
Aspergillus flavus [15] = assay: Antifungal activity against Aspergillus flavus ATCC 204304 at 168.9 uM after 48 hrs by CLSI method; type: functional, organism-based
Trichophyton rubrum [16] = assay: Antifungal activity against Trichophyton rubrum ATCC MYA-4438 at 168.9 uM after 5 days by CLSI method; type: functional, organism-based
Trichophyton rubrum [17] = assay: Antifungal activity against Trichophyton rubrum ATCC 10218 at 168.9 uM after 5 days by CLSI method; type: functional, organism-based
Candida albicans [18] = assay: Antifungal activity against Candida albicans ATCC 60193 at 187.7 uM after 48 hrs by CLSI method; type: functional, organism-based; method in brief: as §1
Candida albicans [19] = assay: Antifungal activity against Candida albicans ATCC 90028 at 187.7 uM after 48 hrs by CLSI method; type: functional, organism-based; method in brief: as §1
Candida albicans [20] = assay: Antifungal activity against Candida albicans ATCC 200955 at 187.7 uM after 48 hrs by CLSI method; type: functional, organism-based; method in brief: as §1
Cryptococcus neoformans [21] = assay: Antifungal activity against Cryptococcus neoformans ATCC 66031 at 187.7 uM after 72 hrs by CLSI method; type: functional, organism-based; method in brief: as §4
Aspergillus fumigatus [22] = assay: Antifungal activity against Aspergillus fumigatus ATCC 204305 at 187.7 uM after 48 hrs by CLSI method; type: functional, organism-based
Aspergillus fumigatus [23] = assay: Antifungal activity against Aspergillus fumigatus ATCC 90906 at 187.7 uM after 48 hrs by CLSI method; type: functional, organism-based
Candida albicans [24] = assay: Antifungal activity against Candida albicans ATCC 90028 at 9.4 uM after 48 hrs by CLSI method; type: functional, organism-based; method in brief: as §2
Candida albicans [25] = assay: Antifungal activity against Fluconazole resistant Candida albicans isolate 1 at 9.4 uM after 48 hrs by CLSI method; type: functional, organism-based; method in brief: as §2
Aspergillus fumigatus [26] = assay: Antifungal activity against Aspergillus fumigatus ATCC 90906 at 9.4 uM after 48 hrs by CLSI method; type: functional, organism-based
Method in brief: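 Aspergillus growth on 1–6-week potato dextrose slants scraped and Miracloth-filtered. Inoculum sized by OD630 curve to 2.7 × 10⁴ CFU/ml (final) in 5% Alamar blue-RPMI 1640 (MOPS, pH 7.0). Duplicate twofold dilutions from 20% DMSO-saline. 35°C for 48 h. Fluorescence 544/590 nm read before and after. Percent inhibition taken at the highest test concentration.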

[27] = tested on: Trichophyton mentagrophytes; assay: Antifungal activity against Trichophyton mentagrophytes ATCC MYA-4439 at 9.4 uM after 5 days by CLSI method; type: functional, organism-based
Method in brief: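 Trichophyton growth scraped from 1–6-week potato dextrose slants and filtered through Miracloth. Inoculum 2.7 × 10⁴ CFU/ml (final) in 5% Alamar blue-RPMI 1640 buffered with MOPS, pH 7.0. Duplicate twofold dilutions from 20% DMSO-saline. Incubated 35°C for 5 days. Fluorescence read at 544 nm excitation, 590 nm emission. Inhibition assessed at the highest test concentration.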

Candida albicans [28] = assay: Antifungal activity against Candida albicans ATCC 60193 at 9.4 uM after 48 hrs by CLSI method; type: functional, organism-based; method in brief: as §2
Candida albicans [29] = assay: Antifungal activity against Candida albicans ATCC 32354 at 9.4 uM after 48 hrs by CLSI method; type: functional, organism-based; method in brief: as §2

Measured: Activity

CCCCCCCCCC#CCCCCC(=O)O
inactive: Candida albicans [1] | Candida albicans [2] | Cryptococcus neoformans [3]

CCCCCCCCCCCCC#CCCCCC(=O)O [6-NONADECYNOIC ACID]
Non-toxic: Mus musculus
inactive: Candida albicans [4] | Candida parapsilosis | Candida tropicalis [5] | Cryptococcus neoformans [6] | Aspergillus fumigatus [7] | Aspergillus flavus [8] | Trichophyton rubrum [9]

CCCCCC#CCC#CCC#CCC#CCCCC(=O)O
inactive: Candida albicans [10] | Pichia kudriavzevii | Candida tropicalis [11] | Cryptococcus neoformans [12] | Aspergillus fumigatus [13] | Aspergillus fumigatus [14] | Aspergillus flavus [15] | Trichophyton rubrum [16] | Trichophyton rubrum [17]

CCCCCCCCCCC#CCCCCC(=O)O
inactive: Candida albicans [18] | Candida albicans [19] | Candida albicans [20] | Cryptococcus neoformans [21] | Aspergillus fumigatus [22] | Aspergillus fumigatus [23]

CC(=O)N1CCN(c2ccc(OCC3COC(Cn4ccnc4)(c4ccc(Cl)cc4Cl)O3)cc2)CC1 (configuration not stated) [KETOCONAZOLE]
inactive: Candida albicans [24] | Candida albicans [25] | Aspergillus fumigatus [26] | [27] | Candida albicans [28] | Candida albicans [29]
